{"data": "Measured values collected from several papers", "ABL1 F317I non-phosphorylated": "Tyrosine-protein kinase ABL1, non-phosphorylated (ABL1, Homo sapiens, UniProt P00519, F317I)", "ABL1 phosphorylated": "Tyrosine-protein kinase ABL1, phosphorylated (ABL1, Homo sapiens, UniProt P00519)", "ABL1 F317I phosphorylated": "Tyrosine-protein kinase ABL1, phosphorylated (ABL1, Homo sapiens, UniProt P00519, F317I)", "ABL1 F317L phosphorylated": "Tyrosine-protein kinase ABL1, phosphorylated (ABL1, Homo sapiens, UniProt P00519, F317L)", "ABL1 F317L non-phosphorylated": "Tyrosine-protein kinase ABL1, non-phosphorylated (ABL1, Homo sapiens, UniProt P00519, F317L)", "ABL1 E255K phosphorylated": "Tyrosine-protein kinase ABL1, phosphorylated (ABL1, Homo sapiens, UniProt P00519, E255K)", "ABL1 Y253F": "Tyrosine-protein kinase ABL1 (ABL1, Homo sapiens, UniProt P00519, Y253F)", "ABL1 Q252H phosphorylated": "Tyrosine-protein kinase ABL1, phosphorylated (ABL1, Homo sapiens, UniProt P00519, Q252H)", "ABL1 M351T phosphorylated": "Tyrosine-protein kinase ABL1, phosphorylated (ABL1, Homo sapiens, UniProt P00519, M351T)", "note": "Lines come from different studies, so protocols differ."}
{"Compound": "C=CC(=O)N1CCC(C(=O)NCC(=O)N2CCN(c3nc(-c4cnc(N)nc4C(F)F)nc(N4CCOCC4)n3)CC2)CC1", "target": "ABL1 F317I non-phosphorylated", "test": "binding, competition with immobilised ligand", "setting": "1 µM", "remaining binding": "100%"}
{"Compound": "O=C(c1ccc(Nc2ncc(Cl)c(-c3ccc(Cl)s3)n2)cc1)N1CCC(N2CCCC2)CC1", "target": "ABL1 phosphorylated", "test": "binding, competition with immobilised ligand", "setting": "1 µM", "remaining binding": "4.3%"}
{"Compound": "Cc1c(C(=O)O)cc(-c2ccc(C3CCNCC3)cc2)c2ccc(-c3ccc(C(F)(F)F)cc3)cc12", "target": "ABL1 F317I phosphorylated", "test": "binding", "setting": "1 µM", "remaining binding": "100%"}
{"Compound": "COc1cnc(Nc2cccc(S(N)(=O)=O)c2)nc1N1CCN(c2ccccc2)CC1", "target": "ABL1 F317I non-phosphorylated", "test": "binding, competition with immobilised ligand", "setting": "1 µM", "remaining binding": "94%"}
{"Compound": "O=C(NCCCN1CCOCC1)c1ccc(Nc2nccc(-c3cc4ccccc4s3)n2)cc1", "target": "Tyrosine-protein kinase ABL1, non-phosphorylated (ABL1, Homo sapiens, UniProt P00519, H396P)", "test": "binding, competition with immobilised ligand", "setting": "1 µM", "remaining binding": "24%"}
{"Compound": "COc1ncc2cc3ccccc3nc2c1C#N", "target": "ABL1 F317I non-phosphorylated", "test": "cell-free assay, competition with immobilised ligand", "setting": "5 µM", "remaining binding": "96%"}
{"Compound": "CO[C@H]1CC[C@H](CNc2ccc(S(=O)(=O)NC(=O)c3ccc(N4CCN(CC5=C(c6ccc(Cl)cc6)CC(C)(C)CC5)CC4)cc3Oc3cnc4[nH]ccc4c3)cc2[N+](=O)[O-])CC1", "target": "ABL1 F317L phosphorylated", "test": "cell-free assay, competition with immobilised ligand", "setting": "1 µM", "remaining binding": "83%"}
{"Compound": "C[C@@H](c1ccc(-n2cnc3c(N)ncnc32)cc1)N1CCc2nn(C)c(Cc3ccccc3)c2C1=O", "target": "Tyrosine-protein kinase ABL1, phosphorylated (ABL1, Homo sapiens, UniProt P00519, T315I)", "test": "binding, competition with immobilised ligand", "setting": "0.1 µM", "remaining binding": "78%"}
{"Compound": "CCCOc1ccc([C@@H]2[C@@H](C(=O)O)[C@H](c3ccc4c(c3)OCO4)CN2CC(=O)Nc2c(CC)cccc2CC)cc1", "target": "Tyrosine-protein kinase ABL1, non-phosphorylated (ABL1, Homo sapiens, UniProt P00519, T315I)", "test": "cell-free assay, competition with immobilised ligand", "setting": "1 µM", "remaining binding": "83%"}
{"Compound": "CN(C)c1nccc(-c2cnc3ncccn23)n1", "target": "ABL1 phosphorylated", "test": "binding", "setting": "1 µM", "remaining binding": "57%"}
{"Compound": "c1cncc(-c2cccc(Nc3nccc(NC4CCCCC4)n3)c2)c1", "target": "ABL1 F317L non-phosphorylated", "test": "binding, competition with immobilised ligand", "setting": "10 µM", "remaining binding": "81%"}
{"Compound": "Cc1cnc(Nc2ccc(C(=O)N3CCC(N4CCCC4)CC3)cc2)nc1-c1cc2ccccc2s1", "target": "ABL1 E255K phosphorylated", "test": "binding, competition with immobilised ligand", "setting": "1 µM", "remaining binding": "1.4%"}
{"Compound": "CN(C)c1nccc(-c2cnn3ncccc23)n1", "target": "ABL1 Y253F", "test": "binding", "setting": "1 µM", "remaining binding": "86%"}
{"Compound": "COc1cnc(Nc2cccc(S(N)(=O)=O)c2)nc1N1CCN(c2ccccc2)C(=O)C1", "target": "ABL1 Q252H phosphorylated", "test": "binding, competition with immobilised ligand", "setting": "1 µM", "remaining binding": "87%"}
{"Compound": "O=C(NCC1CCOCC1)c1n[nH]cc1NC(=O)c1c(F)cccc1F", "target": "ABL1 M351T phosphorylated", "test": "binding, competition with immobilised ligand", "setting": "1 µM", "remaining binding": "91%"}
{"Compound": "COc1ccc2c(O[C@@H]3C[C@H]4C(=O)N[C@]5(C(=O)O)CC5/C=C\\CCCCC[C@H](NC(=O)OC5CCCC5)C(=O)N4C3)cc(-c3csc(NC(=O)C(C)C)n3)nc2c1C (some centres unmarked)", "target": "ABL1 phosphorylated", "test": "cell-free assay, competition with immobilised ligand", "setting": "1 µM", "remaining binding": "93%"}
{"Compound": "Nc1ncc2c(n1)-c1c([nH]c3ccc(C#CC4CC4)cc13)CCCC2", "target": "ABL1 M351T phosphorylated", "test": "binding, competition with immobilised ligand", "setting": "1 µM", "remaining binding": "95%"}
{"Compound": "CN(c1nccc(-c2cnn3ncccc23)n1)C1CC1", "target": "ABL1 phosphorylated", "test": "binding", "setting": "1 µM", "remaining binding": "99%"}
{"Compound": "CNC(=O)[C@@H]1CC[C@@H](n2c(-c3ccc4cnccc4c3)nc3ccc(C(=O)NCc4cccc(C(N)=O)c4)cc32)C1", "target": "ABL1 F317L non-phosphorylated", "test": "binding, competition with immobilised ligand", "setting": "1 µM", "remaining binding": "97%"}
{"Compound": "C[C@H]1CCN(c2nccc(-c3cnn4ncccc34)n2)C1", "target": "Tyrosine-protein kinase ABL1 (ABL1, Homo sapiens, UniProt P00519, T315I)", "test": "binding", "setting": "1 µM", "remaining binding": "82%"}
{"Compound": "O=C(Nc1c[nH]nc1C(=O)NC1CCNCC1)c1cc(F)cc(F)c1", "target": "ABL1 E255K phosphorylated", "test": "binding, competition with immobilised ligand", "setting": "1 µM", "remaining binding": "100%"}
{"Compound": "O=C(c1ccc(Nc2ncc(Cl)c(-c3cc4ccccc4s3)n2)cc1)N1CCC(N2CCCC2)CC1", "target": "ABL1 E255K phosphorylated", "test": "binding, competition with immobilised ligand", "setting": "1 µM", "remaining binding": "13%"}
{"Compound": "F[C@@H]1CCN(c2nccc(-c3cnn4ncccc34)n2)C1", "target": "ABL1 Y253F", "test": "binding", "setting": "1 µM", "remaining binding": "90%"}
{"Compound": "O=C(NCc1ncc(C(F)(F)F)cc1Cl)c1ccc2c(c1)C1(CCS(=O)(=O)CC1)[C@H](C1CC1)N2S(=O)(=O)c1ccc(F)cc1", "target": "ABL1 Q252H phosphorylated", "test": "cell-free assay, competition with immobilised ligand", "setting": "1 µM", "remaining binding": "70%"}
{"Compound": "COc1ccnn2ncc(-c3ccnc(N(C)C)n3)c12", "target": "Tyrosine-protein kinase ABL1 (ABL1, Homo sapiens, UniProt P00519, E255K)", "test": "binding", "setting": "1 µM", "remaining binding": "86%"}
{"Compound": "N#CC1(c2ccccn2)CCN(Cc2cc(C(=O)N3CCCC3)c(=O)n3ccccc23)CC1", "target": "ABL1 M351T phosphorylated", "test": "cell-free assay, competition with immobilised ligand", "setting": "1 µM", "remaining binding": "100%"}
{"Compound": "O=C(NCCCN1CCOCC1)c1ccc(Nc2ncc(Cl)c(-c3ccc(Cl)s3)n2)cc1", "target": "ABL1 F317I non-phosphorylated", "test": "binding, competition with immobilised ligand", "setting": "1 µM", "remaining binding": "100%"}
{"Compound": "Cc1nc(Cc2cccc(C(F)(F)F)c2)sc1-c1ccc(C(N)=O)nc1", "target": "Tyrosine-protein kinase ABL1, non-phosphorylated (ABL1, Homo sapiens, UniProt P00519, Q252H)", "test": "cell-free assay, competition with immobilised ligand", "setting": "1 µM", "remaining binding": "87%"}
{"Compound": "N[C@@H]1CCN(c2nccc(-c3cnn4ncccc34)n2)C1", "target": "Tyrosine-protein kinase ABL1 (ABL1, Homo sapiens, UniProt P00519, Q252H)", "test": "binding", "setting": "1 µM", "remaining binding": "74%"}
{"Compound": "COc1cccc(CNC(=O)c2nc3scc(COCc4ccc(C(=O)O)cc4)c3c(=O)[nH]2)c1", "target": "ABL1 F317L phosphorylated", "test": "cell-free assay, competition with immobilised ligand", "setting": "1 µM", "remaining binding": "87.2%"}
{"Compound": "O=C(c1ccc(Nc2nccc(-c3cc4ccccc4s3)n2)cc1)N1CCC(N2CCCC2)CC1", "target": "ABL1 E255K phosphorylated", "test": "binding, competition with immobilised ligand", "setting": "1 µM", "remaining binding": "9.9%"}
{"Compound": "CCN1CCN(Cc2ccc(C(=O)Nc3ccc(C)c(Oc4ccc5c(c4)CC(=O)N5)c3)cc2C(F)(F)F)CC1", "target": "ABL1 F317I phosphorylated", "test": "binding, competition with immobilised ligand", "setting": "1 µM", "remaining binding": "24%"}
